Results from ChEMBL document CHEMBL1155163, “Deoxyribonucleoside kinases activate nucleoside antibiotics in severely pathogenic bacteria” (Antimicrob Agents Chemother, 2007).
In brackets after ≈: the same amount, converted by molar mass. Activity calls are given as the source filed them. The calls are words filed in the database; no cut-off is given here.

B1: Deoxyguanosine kinase (Staphylococcus aureus), Q0H0G8 (protein)
chain: MNKPFIAIEGPIGVGKSSLAHKLSQTLDFYEEKEIITENPFLSDFYEDISKWSFQTEMFFLCNRYKQFQDVTQLNQGVVSDYHIHKNKIFAKNTLSSVEFQKFSKIYDILTEDMIMPNMIIFLDADLDVLKSRIAKRNRSFEHQIEDEYLLKLKKDYREYYESLQSNGSNVVLIDTTSIDFLKNEQDYEDILHIILPMIGDITNE
B2: Thymidine kinase (Staphylococcus aureus), Q0H0G9 (protein)
chain: MYETYHSGWIECITGSMFSGKSEELIRRLRRGIYAKQKVVVFKPAIDDRYHKEKVVSHNGNAIEAINISKASEIMTHDLTNVDVIGIDEVQFFDDEIVSIVEKLSADGHRVIVAGLDMDFRGEPFEPMPKLMAVSEQVTKLQAVCAVCGSSSSRTQRLINGKPAKIDDPIILVGANESYEPRCRAHHIVAPSDNNKEEL
B3: Deoxyadenosine kinase (Staphylococcus aureus), Q0H0H0 (protein)
chain: MNNYGIPQNAIITIAGTVGVGKSTLTQALADKLNFKTSFENVEHNPYLDKFYSDFERWSFHLQIYFLAERFKEQKRMFEYGGGFVQDRSIYEDVDIFAKMHEEEGTMSKEDFKTYSDLFNAMVMTPYFPKPDVMIYLECNYDEVIDRIIERGREMEINTDPEYWKKLFKRYDDWINSFNACPVVRININEYDIHKDPESLNPMINKIARIIQTYRQVDTR

Key:
[1] = system: Staphylococcus aureus; assay: Antimicrobial activity against Staphylococcus aureus ATCC 29213 after 20 hrs; type: functional; details: ATCC 29213, 20 h
Outline: (§1)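 Organisms taken from overnight Columbia blood agar, adjusted to McFarland 0.5 in 0.9% NaCl, diluted a further 10-fold, then spotted on Mueller-Hinton agar containing graded nucleoside analog concentrations. Incubated 20 h at 37°C. MIC is the lowest concentration fully inhibiting growth, judged visually.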

[2] = system: Staphylococcus aureus; assay: Antimicrobial activity against Staphylococcus aureus CCM 885 after 20 hrs; type: functional; details: CCM 885, 20 h; outline: as §1
[3] = system: Streptococcus sp.; assay: Antimicrobial activity against Streptococcus sp. 07941-1 after 20 hrs; type: functional; outline: as §1
[4] = system: Streptococcus sp.; assay: Antimicrobial activity against Streptococcus sp. 07686-2 after 20 hrs; type: functional; outline: as §1
[5] = system: Streptococcus sp.; assay: Antimicrobial activity against Streptococcus sp. 07706-1 after 20 hrs; type: functional; outline: as §1
[6] = system: Escherichia coli; assay: Antimicrobial activity against Escherichia coli ATCC 25922 after 20 hrs; type: functional; details: ATCC 25922, 20 h; outline: as §1
[7] = system: Escherichia coli; assay: Antibacterial activity against […] kinase-deficient Escherichia coli KY895 expressing Staphylococcus aureus recombinant deoxyguanosine kinase; type: functional, organism-based
[8] = system: Escherichia coli; assay: Antibacterial activity against […] kinase-deficient Escherichia coli KY895 expressing Streptococcus pyogenes recombinant deoxyadenosine kinase; type: functional
[9] = system: Escherichia coli; assay: Antibacterial activity against […] kinase-deficient Escherichia coli KY895 expressing Streptococcus pyogenes recombinant thymidine kinase; type: functional
[10] = system: Escherichia coli; assay: Antibacterial activity against […] kinase-deficient Escherichia coli KY895 expressing Staphylococcus aureus recombinant deoxyadenosine kinase; type: functional
[11] = system: Escherichia coli; assay: Antibacterial activity against […] kinase-deficient Escherichia coli KY895 expressing Staphylococcus aureus recombinant thymidine kinase; type: functional
[12] = system: Streptococcus pyogenes; assay: Antibacterial activity against 2.5 x 10^6 CFU Streptococcus pyogenes AP1-infected BALB/c mouse assessed as protection against bacterial dissemination in spleen at 100 ug, ip administered 6 hrs after bacterial infection and measured after 24 hrs postinfection; type: functional, organism-based
[13] = system: Staphylococcus aureus; assay: Antibacterial activity against exponentially growing Staphylococcus aureus ATCC 29213 at 0.002 ug/ml after 3 hrs by viable count susceptibility assay; type: functional, organism-based
Outline: (§2)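 Cells grown overnight in Todd-Hewitt broth at 37°C with 5% CO2, subcultured to OD620 0.4, washed twice and diluted 1,000-fold in 10 mM Tris-HCl pH 7.5, 5 mM glucose, 10% Todd-Hewitt. Stopped with ice-cold buffer; duplicate plating on Todd-Hewitt agar for viable counts.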

[14] = system: Streptococcus pyogenes; assay: Antibacterial activity against 1 x 10^7 CFU Streptococcus pyogenes AP1-infected BALB/c mouse assessed as survival at 100 ug, ip after 5 days; type: functional
Outline: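 Adult female BALB/c mice (~20 g), six per group, given ip 1 x 10^7 CFU of mid-exponential S. pyogenes AP1 (OD620 0.5, washed, in PBS). 6 h later, ip 100 µg drug or 100 µl PBS. Survival followed at regular intervals. Survivors sacrificed at 5 days. Inoculum checked by blood-agar colony counts.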

[15] = system: Streptococcus pyogenes; assay: Antibacterial activity against exponentially growing Streptococcus pyogenes AP1 at 0.2 ug/ml after 3 hrs by viable count susceptibility assay; type: functional, organism-based; outline: as §2
[16] = system: Streptococcus pyogenes; assay: Antimicrobial activity against Streptococcus pyogenes AP1 after 20 hrs; type: functional; details: AP1, 20 h; outline: as §1
[17] = substrate: Nc1nc(O)c2ncn([C@H]3C[C@H](O)[C@@H](CO)O3)c2n1; assay: Activity of Staphylococcus aureus CCM 885 recombinant deoxyguanosine kinase
Outline: (§3)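 Recombinant S. aureus kinase cut from a GST fusion (pGEX-2T, E. coli BL21) by thrombin. Initial velocities taken from four time samples in a DE-81 filter-paper assay with tritiated substrates at varied concentrations. Fits by nonlinear regression to Michaelis-Menten, or to the substrate-inhibition equation where needed.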

[18] = substrate: Nc1nc(O)c2ncn([C@H]3C[C@H](O)[C@@H](CO)O3)c2n1; assay: Ratio of kcat to Km for Staphylococcus aureus CCM 885 recombinant deoxyguanosine kinase; outline: as §3
[19] = substrate: Cc1cn([C@H]2C[C@H](O)[C@@H](CO)O2)c(=O)[nH]c1=O; assay: (§4) Ratio of kcat to Km for Staphylococcus aureus CCM 885 recombinant thymidine kinase
Outline: (§5)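 GST-fused SaTK expressed in E. coli BL21 (100 µM IPTG, 6 h at 25°C), purified on glutathione-Sepharose and cleaved from GST with thrombin. Initial velocities from four time samples, DE-81 filter-paper assay with tritium-labeled deoxyribonucleoside substrates at various concentrations. Michaelis-Menten nonlinear regression.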

[20] = substrate: Cc1cn([C@H]2C[C@H](N=[N+]=[N-])[C@@H](CO)O2)c(=O)[nH]c1=O; assay: as §4; outline: as §5
[21] = substrate: Cc1cn([C@H]2C[C@H](O)[C@@H](CO)O2)c(=O)[nH]c1=O; assay: (§6) Activity of Staphylococcus aureus CCM 885 recombinant thymidine kinase; outline: as §5
[22] = substrate: Cc1cn([C@H]2C[C@H](N=[N+]=[N-])[C@@H](CO)O2)c(=O)[nH]c1=O; assay: as §6; outline: as §5
[23] = substrate: Nc1ncnc2c1ncn2[C@H]1C[C@H](O)[C@@H](CO)O1; assay: (§7) Activity of Staphylococcus aureus CCM 885 recombinant deoxyadenosine kinase; outline: as §3
[24] = substrate: Nc1ccn([C@H]2C[C@H](O)[C@@H](CO)O2)c(=O)n1; assay: as §7; outline: as §3
[25] = substrate: Nc1ccn([C@@H]2O[C@H](CO)[C@@H](O)C2(F)F)c(=O)n1; assay: as §7; outline: as §3
[26] = substrate: Nc1ncnc2c1ncn2[C@H]1C[C@H](O)[C@@H](CO)O1; assay: (§8) Ratio of kcat to Km for Staphylococcus aureus CCM 885 recombinant deoxyadenosine kinase; outline: as §3
[27] = substrate: Nc1ccn([C@H]2C[C@H](O)[C@@H](CO)O2)c(=O)n1; assay: as §8; outline: as §3
[28] = substrate: Nc1ccn([C@@H]2O[C@H](CO)[C@@H](O)C2(F)F)c(=O)n1; assay: as §8; outline: as §3

Row | Molecule | MIC [1] | MIC [2] | MIC [3] | MIC [4] | MIC [5] | MIC [6] | other results
1 | Nc1nc(F)nc2c1ncn2[C@@H]1O[C@H](CO)[C@@H](O)[C@@H]1O [FLUDARABINE] | > 100 µM | > 100 µM | > 100 µM | > 100 µM | > 100 µM | > 100 µM | 
2 | Nc1nc(Cl)nc2c1ncn2[C@H]1C[C@H](O)[C@@H](CO)O1 [CLADRIBINE] | > 100 µM | > 100 µM | 100 µM (≈ 28.6 µg/mL) | 100 µM (≈ 28.6 µg/mL) | 100 µM (≈ 28.6 µg/mL) | > 100 µM | 
3 | Cc1cn([C@H]2C[C@H](N=[N+]=[N-])[C@@H](CO)O2)c(=O)[nH]c1=O [ZIDOVUDINE] | > 316 µM | > 316 µM | 316 µM (≈ 84.4 µg/mL) | > 316 µM | > 316 µM | 10 µM (≈ 2.67 µg/mL) | Activity [7]: inactive; Activity [8]: inactive; MIC [9]: 0.01 µM; Activity [10]: inactive; MIC [11]: 0.0316 µM
4 | O=c1[nH]c(=O)n([C@H]2C[C@H](O)[C@@H](CO)O2)cc1F [FLOXURIDINE] | 0.01 µM (≈ 0.00246 µg/mL) | 0.00316 µM (≈ 0.000778 µg/mL) | 0.1 µM (≈ 0.0246 µg/mL) | 10 µM (≈ 2.46 µg/mL) | 0.316 µM (≈ 0.0778 µg/mL) | 1 µM (≈ 0.246 µg/mL) | 
5 | CCc1cn([C@H]2C[C@H](O)[C@@H](CO)O2)c(=O)[nH]c1=O [EDOXUDINE] | > 316 µM | > 316 µM | > 316 µM | > 316 µM | > 316 µM | > 316 µM | 
6 | Nc1ccn([C@@H]2O[C@H](CO)[C@@H](O)[C@@H]2O)c(=O)n1 [CYTARABINE] | > 1000 µM | > 1000 µM | > 1000 µM | > 1000 µM | > 1000 µM | > 1000 µM | 
7 | Nc1ccn([C@@H]2O[C@H](CO)[C@@H](O)C2(F)F)c(=O)n1 [GEMCITABINE] | 0.1 µM (≈ 0.0263 µg/mL) | 0.1 µM (≈ 0.0263 µg/mL) | 0.01 µM (≈ 0.00263 µg/mL) | 0.1 µM (≈ 0.0263 µg/mL) | 0.0316 µM (≈ 0.00832 µg/mL) | > 1000 µM | Activity [12]: Active; Activity [7]: inactive; MIC [8]: 0.0316 µM; Activity [9]: inactive; Activity [13]: Active; MIC [10]: 0.001 µM; Activity [14]: 83%; Activity [15]: Active; Activity [11]: inactive; MIC [16]: 0.1 µM (≈ 0.0263 µg/mL)
8 | B1 |  |  |  |  |  |  | Km [17]: 1.1 µM; Vmax [17]: 1.4 U/mg; kcat [17]: 0.57 s⁻¹; kcat/Km [18]: 5.17 ×10⁵ /M/s
9 | B2 |  |  |  |  |  |  | kcat/Km [19]: 1.6 ×10⁵ /M/s; kcat/Km [20]: 1.29 ×10⁵ /M/s; Km [21]: 2.8 µM; Vmax [21]: 1.2 U/mg; kcat [21]: 0.44 s⁻¹; Km [22]: 11.6 µM; Vmax [22]: 4 U/mg; kcat [22]: 1.48 s⁻¹
10 | B3 |  |  |  |  |  |  | Km [23]: 29.2 µM; Vmax [23]: 4.1 U/mg; kcat [23]: 1.82 s⁻¹; Km [24]: 34.4 µM; Vmax [24]: 1.3 U/mg; kcat [24]: 0.56 s⁻¹; Km [25]: 192 µM; Vmax [25]: 0.43 U/mg; kcat [25]: 0.19 s⁻¹; kcat/Km [26]: 6.22 ×10⁴ /M/s; kcat/Km [27]: 1.62 ×10⁴ /M/s; kcat/Km [28]: 9.81 ×10² /M/s
